Laboratory results: ChEMBL document CHEMBL4513216, “Probing the Open Global Health Chemical Diversity Library for Multistage-Active Starting Points for Next-Generation Antimalarials” (ACS Infect Dis, 2020)

Test: Toxicity liver stage against HepG2, at 10uM
Format: cell-based
Parameters: test concentration 10 uM, cell line HepG2-A16-CD81EGFP
Details: human, HepG2-A16-CD81EGFP cells; read-out: INHIBITION
Outline: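 Uninfected HepG2-A16-CD81EGFP cells, 3 × 10^3 per well, 1536-well, plated on prespotted compound at 10 μM final, parasite-free screening media added to match infected plates; puromycin 10 μM positive, DMSO 0.5% negative; run in parallel with 48 h PbLuc assay at 37 °C, 5% CO2; viability by CellTiter-Glo luminescence, normalized to controls.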

**Q.** With CS(=O)(=O)NC[C@H]1Cn2c(-c3ccc(Cl)cc3)cnc2CO1 as the compound, how does the cytotoxicity at 10 µM read?
**A.** The cytotoxicity at 10 µM was -3.58%.

**Q.** For CC(=O)Nc1ccccc1Sc1nc(Br)nn1C, which cytotoxicity at 10 µM is on record?
**A.** The cytotoxicity at 10 µM was -1.05%.

**Q.** Which cytotoxicity at 10 µM does the source give for CCOC(=O)[C@H]1[C@@H](O)C(=O)N(C)C12CCN(C(=O)C(CC)CC)CC2 here?
**A.** The cytotoxicity at 10 µM was -4.47%.

**Q.** With CCN1CC(O)CN(C(=O)c2cccc(C(F)(F)F)c2)CC1=O (stereo not given) as the compound, how does the cytotoxicity at 10 µM read?
**A.** Its cytotoxicity at 10 µM is 4.04%.

**Q.** With COc1cc(OC)cc(-c2noc(C(N)CCSC)n2)c1 (stereo not given) as the compound, how does the cytotoxicity at 10 µM read?
**A.** The cytotoxicity at 10 µM was -3.18%.

**Q.** For COCCn1cc(CC(=O)Nc2nc[nH]n2)c2ccccc21, which cytotoxicity at 10 µM is on record?
**A.** The cytotoxicity at 10 µM was -0.145%.

**Q.** Which cytotoxicity at 10 µM does the source give for CCOc1ccc(C(=O)Nc2c(C)nc3scc(C)n3c2=O)cc1 here?
**A.** The cytotoxicity at 10 µM was -5.58%.

**Q.** With O=C(c1ccccc1F)N1CC(c2nc(C3CC3)no2)C1 as the compound, how does the cytotoxicity at 10 µM read?
**A.** Its cytotoxicity at 10 µM is -0.478%.

**Q.** With COc1ccc(C)cc1NC(=O)C1CSc2ncc(C)c(=O)n2C1 (stereo not given) as the compound, how does the cytotoxicity at 10 µM read?
**A.** Its cytotoxicity at 10 µM is -1.99%.

**Q.** With CC(C)NC(=O)N1CCC2(CC1)CCn1c(C3CC3)cnc12 as the compound, how does the cytotoxicity at 10 µM read?
**A.** Its cytotoxicity at 10 µM is 2.04%.

**Q.** With CC(C)CS(=O)(=O)N1CCC2(CC1)CCn1c(-c3cnn(C)c3)cnc12 as the compound, how does the cytotoxicity at 10 µM read?
**A.** The cytotoxicity at 10 µM was -131%.

**Q.** Which cytotoxicity at 10 µM does the source give for CN(Cc1ccccc1)CC1CC2(CO1)CN(Cc1cnn(C)c1)C2 (stereo not given) here?
**A.** Its cytotoxicity at 10 µM is 9.76%.

**Q.** For N#Cc1cccc(N2CCCC3(CN(C(=O)c4ccc[nH]4)CCO3)C2)c1 (stereo not given), which cytotoxicity at 10 µM is on record?
**A.** The cytotoxicity at 10 µM was 13.3%.

**Q.** Which cytotoxicity at 10 µM does the source give for CCC1=N[C@@]2(CC[C@@H]3CN(CC4CC4)C[C@@H]32)C(=O)N1 here?
**A.** Its cytotoxicity at 10 µM is 4.86%.

**Q.** With Cn1cc(C2CC(=O)NC23CCN(C(=O)c2ccc[nH]2)CC3)cn1 (stereo not given) as the compound, how does the cytotoxicity at 10 µM read?
**A.** Its cytotoxicity at 10 µM is 8.94%.

**Q.** With Cc1cc(C(=O)N2CCCC3(CCCN3Cc3cccnc3)C2)[nH]n1 (stereo not given) as the compound, how does the cytotoxicity at 10 µM read?
**A.** The cytotoxicity at 10 µM was 8.07%.

**Q.** With O=C(NCCN1CCCCC1)c1nc2ccccc2c(=O)[nH]1 as the compound, how does the cytotoxicity at 10 µM read?
**A.** Its cytotoxicity at 10 µM is 10.5%.

**Q.** For O=C(Cc1ccccc1)N1CCC2(CC(=O)N(c3cccc(F)c3)C2)C1 (stereo not given), which cytotoxicity at 10 µM is on record?
**A.** The cytotoxicity at 10 µM was -0.557%.

**Q.** Which cytotoxicity at 10 µM does the source give for COc1cccc(CNCc2ccccc2Cl)c1O here?
**A.** The cytotoxicity at 10 µM was -13.2%.

**Q.** With CN(C)S(=O)(=O)N1CCCC(c2nccnc2-c2cccc(Cl)c2)C1 (stereo not given) as the compound, how does the cytotoxicity at 10 µM read?
**A.** The cytotoxicity at 10 µM was 8.23%.

**Q.** For Cc1cc(CN2CCN(S(C)(=O)=O)CC(C(=O)N(C)C)C2)no1 (stereo not given), which cytotoxicity at 10 µM is on record?
**A.** The cytotoxicity at 10 µM was -9.74%.

**Q.** With CN(C(=O)COc1ccc(F)cc1)[C@@H]1CC[C@@H](n2ccnc2)[C@@H]1O as the compound, how does the cytotoxicity at 10 µM read?
**A.** The cytotoxicity at 10 µM was -5.28%.

**Q.** For CNc1cccc(C2CCCN(C(=O)c3cncs3)C2)n1 (stereo not given), which cytotoxicity at 10 µM is on record?
**A.** Its cytotoxicity at 10 µM is -18.3%.

**Q.** Which cytotoxicity at 10 µM does the source give for CC(=O)N1CCCC(Cc2nccn2C)C1 (stereo not given) here?
**A.** Its cytotoxicity at 10 µM is -5.52%.

**Q.** For CO[C@H]1CN(Cc2ccccc2F)C[C@@]12CCCO2, which cytotoxicity at 10 µM is on record?
**A.** The cytotoxicity at 10 µM was -8.19%.

**Q.** With COc1cc(C)ccc1OCC(=O)Nc1ccnc(OCCN(C)C)c1 as the compound, how does the cytotoxicity at 10 µM read?
**A.** The cytotoxicity at 10 µM was -5.18%.

**Q.** With O=C(Cc1ccc(F)c(F)c1)NC1COc2ccccc2C1=O (stereo not given) as the compound, how does the cytotoxicity at 10 µM read?
**A.** Its cytotoxicity at 10 µM is 4.61%.

**Q.** Which cytotoxicity at 10 µM does the source give for COc1ccc(COCC(O)CSc2ccc(NC(C)=O)cc2)cc1 (stereo not given) here?
**A.** Its cytotoxicity at 10 µM is 8.22%.

**Q.** With CN1CCOC(CNCc2nc(-c3ccoc3)no2)C1 (stereo not given) as the compound, how does the cytotoxicity at 10 µM read?
**A.** Its cytotoxicity at 10 µM is -5.27%.

**Q.** For COc1ccccc1NCC(=O)Nc1cnn(Cc2ccccn2)c1, which cytotoxicity at 10 µM is on record?
**A.** Its cytotoxicity at 10 µM is -0.53%.

**Q.** Which cytotoxicity at 10 µM does the source give for CC(NC(N)=O)C(=O)NCc1cc(Br)ccc1F (stereo not given) here?
**A.** Its cytotoxicity at 10 µM is -3.02%.

**Q.** For CC1c2cc(F)ccc2CCN1CCCS(=O)(=O)C(C)C (stereo not given), which cytotoxicity at 10 µM is on record?
**A.** The cytotoxicity at 10 µM was 9.15%.

**Q.** With COc1ccccc1NCC(=O)NCc1scnc1C as the compound, how does the cytotoxicity at 10 µM read?
**A.** Its cytotoxicity at 10 µM is 5.48%.

**Q.** Which cytotoxicity at 10 µM does the source give for Cn1cc(C(=O)NCCCN2CCCCCC2=O)c(-c2cccnc2)n1 here?
**A.** Its cytotoxicity at 10 µM is -8.3%.

**Q.** With Cc1cc(C(=O)Nc2ccc(CN3CCOCC3)cn2)n(C)n1 as the compound, how does the cytotoxicity at 10 µM read?
**A.** The cytotoxicity at 10 µM was 3.86%.

**Q.** Which cytotoxicity at 10 µM does the source give for CCN(CC)C(=O)c1ccc(COc2ccccc2C#N)o1 here?
**A.** The cytotoxicity at 10 µM was 1.96%.

**Q.** With CCCc1nnc(NC(=O)NC2CCOc3ccccc32)s1 (stereo not given) as the compound, how does the cytotoxicity at 10 µM read?
**A.** Its cytotoxicity at 10 µM is 3.72%.

**Q.** With COc1ccc(NC(=O)N(CCO)Cc2ccsc2)c(OC)c1 as the compound, how does the cytotoxicity at 10 µM read?
**A.** The cytotoxicity at 10 µM was 12.2%.

**Q.** Which cytotoxicity at 10 µM does the source give for CC(C)C(O)CNC(=O)Nc1ccc(F)c(Cl)c1 (stereo not given) here?
**A.** The cytotoxicity at 10 µM was 5.6%.

**Q.** With CCNC(=O)C1CCCN(C(=O)Nc2ccc3c(c2)CCCN3C)C1 (stereo not given) as the compound, how does the cytotoxicity at 10 µM read?
**A.** Its cytotoxicity at 10 µM is 13.6%.

**Q.** Which cytotoxicity at 10 µM does the source give for OCC(O)CSCc1cc(Cl)ccc1Cl (stereo not given) here?
**A.** The cytotoxicity at 10 µM was -147%.

**Q.** Which cytotoxicity at 10 µM does the source give for CC(=O)NCCC(=O)NCc1ccc(Br)cc1Cl here?
**A.** Its cytotoxicity at 10 µM is 0.871%.

**Q.** With Cc1ccc(C(=O)O)cc1NC(=O)C1CC=CC1 as the compound, how does the cytotoxicity at 10 µM read?
**A.** Its cytotoxicity at 10 µM is -7.25%.

**Q.** For O=C(NCc1ccco1)c1cccc(CN2CCCC2CO)c1 (stereo not given), which cytotoxicity at 10 µM is on record?
**A.** The cytotoxicity at 10 µM was -3.13%.

**Q.** With CC(Cn1cccn1)NC(=O)NCCN1CCCCCC1=O (stereo not given) as the compound, how does the cytotoxicity at 10 µM read?
**A.** Its cytotoxicity at 10 µM is 12.3%.

**Q.** With CCC(C)(NCc1nnc(C(C)(C)C)o1)c1nccs1 (stereo not given) as the compound, how does the cytotoxicity at 10 µM read?
**A.** The cytotoxicity at 10 µM was 19.2%.

**Q.** Which cytotoxicity at 10 µM does the source give for N#Cc1ccc(N2CCCN(CC(N)=O)CC2)cc1 here?
**A.** Its cytotoxicity at 10 µM is 3.11%.

**Q.** With CC(C)N(Cc1cnn(C)c1)C(=O)c1ccnc(N(C)C)c1 as the compound, how does the cytotoxicity at 10 µM read?
**A.** Its cytotoxicity at 10 µM is 10.6%.

**Q.** For Cc1nsc(NC2CCOC3(CCCCC3)C2)n1 (stereo not given), which cytotoxicity at 10 µM is on record?
**A.** Its cytotoxicity at 10 µM is 5%.

**Q.** With COc1ccc(OCC(=O)NC(C)c2ccccc2)c(C(=O)O)c1 (stereo not given) as the compound, how does the cytotoxicity at 10 µM read?
**A.** Its cytotoxicity at 10 µM is 2.4%.

**Q.** With Cc1nc(CN2CCC(CNC(=O)Nc3ccccn3)CC2)oc1C as the compound, how does the cytotoxicity at 10 µM read?
**A.** Its cytotoxicity at 10 µM is -3.5%.

**Q.** Which cytotoxicity at 10 µM does the source give for CC(NC(=O)c1nc(=O)[nH][nH]1)c1ccc(OCC2CC2)c(F)c1 (stereo not given) here?
**A.** The cytotoxicity at 10 µM was -5.75%.

**Q.** For CC1CN(CC(=O)NC(=O)NCc2ccccc2)CCO1 (stereo not given), which cytotoxicity at 10 µM is on record?
**A.** Its cytotoxicity at 10 µM is -7.07%.

**Q.** With CCO[C@@H]1CC[C@H]2[C@H]1OCCN2C(=O)CC1=CCCCC1 as the compound, how does the cytotoxicity at 10 µM read?
**A.** Its cytotoxicity at 10 µM is 2.91%.

**Q.** Which cytotoxicity at 10 µM does the source give for CCN(C(=O)c1nc2c(s1)CCCN2C(C)=O)C(C)C here?
**A.** The cytotoxicity at 10 µM was -0.802%.
